As a reminder, the IC50 is the midpoint of a concentration-inhibition curve.

Data set [1] has as its system MDA-MB-231. The experiment in a line: Antiproliferative activity, resazurin assay. The format is cell-based. Particulars: Homo sapiens, MDA-MB-231, 72 h, read-out: IC50 MDA-MB-231.
For data set [2], the system named is A2780. The data set can be described thus: Antiproliferative activity, resazurin assay. In kind it is cell-based. Particulars: Homo sapiens, A2780, 72 h, read-out: IC50 A2780. Background: The colour change of resazurin is a common sign of viable cells or microbes.
The test system of data set [3] is tested cancer cell lines (MDA-MB-231, A2780). The experiment in a line: Antiproliferative activity, text summary over tested cancer cell lines. The following applies: 72 h, read-out: IC50 range in the tested cancer cell lines. In kind it is cell-based.
In data set [4] the test system is A2780 cells. The experiment in a line: Cell cycle analysis by flow cytometry. Particulars: A2780, 24-hour incubation, DFX 50 μM, QT and IQT 5 μM. In kind it is cell-based.
Data set [5] deals with transferrin receptor 1 (TfR1). The experiment in a line: Western blot of iron handlers. The format is cell-based. Particulars: DFX 50 μM, QT and IQT 5 μM, FAC 50 μM. Summed up: (§1)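 A2780 cancer cells were exposed to test compounds (5 μM) or the reference iron chelator deferasirox (50 μM), with DMSO vehicle as control. Transferrin receptor 1 and ferritin heavy chain were probed by Western blot as markers of iron signalling. Statistics used t-tests versus DMSO vehicle.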
On the technique in general: Immunoblotting shows a protein as a band on a membrane.

The test system of data set [6] is ferritin heavy chain (ferritin H). The data set can be described thus: Western blot of iron handlers. Particulars: DFX 50 μM, QT and IQT 5 μM, FAC 50 μM. The format is cell-based. Summed up: as §1
For data set [7] the following is noted: cited from earlier work.

On to `O=C(O)c1ccc(-n2nc(-c3ccccc3O)nc2-c2ccccc2O)cc1` [DFX, deferasirox], for which the IC50 was 15 ± 2 µM in data set [1], 12 ± 2 µM in data set [2] and 10 to 20 µM in data set [3]. In data set [4], the cell cycle effect entry is given as “cell accumulation in the S-phase”. In addition, the TfR1 expression level entry in data set [5] was “upregulation of TfR1”. In data set [6], the “ferritin H expression level” value is reported as “degradation of ferritin”.

As to `Cc1nc(-[n+]2nc(-c3ccccc3)nn2-c2ccccc2)sc1C.[Br-]` [MTT, 3-(4,5-dimethyl-2-thiazolyl)-2,5-diphenyl-tetrazolium], the “reduction in FBS” value in data set [7] is listed as “prone to reduction in FBS”.

With ferric ammonium citrate [FAC], the TfR1 expression level result in data set [5] is “decreased TfR1 expression”. The “ferritin H expression level” value in data set [6] is “upregulation of ferritin”.

The values above are taken from PMC11568512 (Chemical communications (Cambridge, England), 2024).
